ChEMBL document CHEMBL3352013, “The design and synthesis of potent and selective inhibitors of Trypanosoma brucei glycogen synthase kinase 3 for the treatment of human african trypanosomiasis” (J Med Chem, 2014)

Key:
[1] = tested on: Trypanosoma brucei brucei; experiment: Trypanocidal activity against bloodstream stage of Trypanosoma brucei brucei assessed as inhibition of proliferation after 72 hrs; assay type: functional, organism-based
Method in brief: (§1)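 Resazurin viability assay: 2 × 10³ cells/well (MRC5 in MEM + 10% FBS; bloodstream-form T. b. brucei in appropriate medium), compounds 50 μM to 0.5 nM, 37 °C, 5% CO₂ for 69 h, then resazurin 50 μM final for further 4 h; fluorescence read. Concentration giving 50% growth inhibition over 72 h; average of two or more experiments.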

[2] = biological target: Glycogen synthase kinase-3 (Homo sapiens, UniProt P49840+P49841); experiment: Inhibition of human GSK3 using biotinylated GSP2 substrate by flashplate assay; assay type: protein assay
[3] = Inhibition of Trypanosoma brucei GSK3 using biotinylated GSP2 substrate by flashplate assay
Method in brief: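 Radiometric Flashplate assay: 2.5 nM TbGSK3 short, 1 μM biotinylated GSP2, 1 μM ATP plus [γ-33P]-ATP. 10-point titration 30 μM to 0.3 nM final, 1% DMSO. IC50 averaged over two or more experiments; standard GW8510 used for reproducibility (MSR).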

[4] = Selectivity ratio, ratio of IC50 for human GSK3 to IC50 Trypanosoma brucei GSK3
MRC5 = experiment: Cytotoxicity against human MRC5 cells assessed as growth inhibition after 72 hrs; assay type: cell-based; settings: MRC5, 72 h; method in brief: as §1
[5] = Selectivity ratio, ratio of IC50 for human CDK2/cyclin A to IC50 for Trypanosoma brucei GSK3
CDK2/Cyclin A2 = CDK2/Cyclin A2 (Homo sapiens, UniProt P24941); experiment: Inhibition of human CDK2/cyclin A using Biotin-C6-PKTPKKAKKL substrate; assay type: protein-complex assay

Compound | EC50 [1] | IC50 [2] | IC50 [3] | Ratio IC50 [4] | EC50 (MRC5) | Ratio IC50 [5] | IC50 (CDK2/Cyclin A2)
CO[C@H]1CC[C@H](NC(=O)c2n[nH]cc2NC(=O)c2ccccc2Nc2ccccc2)CC1 | 4.4 µM | 0.02 µM | 0.011 µM | 1.8 | 35 µM |  | 
COc1cccc(OC)c1C(=O)Nc1c[nH]nc1C(=O)NN1CCOCC1 | 50 µM | 0.45 µM | 0.081 µM | 5.6 | > 50 µM | > 120 | > 10 µM
COc1cccc(OC)c1C(=O)Nc1c[nH]nc1C(=O)NC1CCC1 | 12 µM | 0.08 µM | 0.008 µM | 10 | > 50 µM | 300 | 2.4 µM
CO[C@H]1CC[C@H](NC(=O)c2n[nH]cc2NC(=O)Cc2ccccc2F)CC1 | 23 µM | 0.14 µM | 0.39 µM | 0.35 | > 50 µM | 2.1 | 0.82 µM
COc1cccc(OC)c1C(=O)Nc1c[nH]nc1C(=O)N[C@H]1CC[C@H](O)CC1 | 6.4 µM | 0.07 µM | 0.002 µM | 35 | 34 µM | 800 | 1.6 µM
CO[C@H]1CC[C@H](NC(=O)c2n[nH]cc2NC(=O)c2ccccc2Nc2cccc(C)c2C)CC1 | 5.8 µM | 0.03 µM | 0.066 µM | 0.45 | 16 µM |  | 
CO[C@H]1CC[C@H](NC(=O)c2n[nH]cc2NC(=O)c2cnc3ccccn23)CC1 | 2.6 µM | < 0.005 µM | 0.094 µM |  | 5.9 µM | 1.6 | 0.15 µM
CO[C@H]1CC[C@H](NC(=O)c2n[nH]cc2NC(=O)c2ccccc2C(F)(F)F)CC1 | 2.3 µM | < 0.013 µM | 0.018 µM |  | 3.3 µM | 5.6 | 0.1 µM
COc1cccc(OC)c1C(=O)Nc1c[nH]nc1C(=O)NCCN1CCOCC1 | > 50 µM | 0.63 µM | 0.054 µM | 12 | > 50 µM | > 190 | > 10 µM
CO[C@H]1CC[C@H](NC(=O)c2n[nH]cc2NC(=O)c2ccccc2F)CC1 | 0.4 µM | < 0.005 µM | 0.02 µM | 0.25 | 1 µM |  | 0.014 µM
CO[C@H]1CC[C@H](NC(=O)c2n[nH]cc2NC(=O)c2c(C)nc3ccccn23)CC1 | 2.9 µM | 0.042 µM | 0.1 µM | 0.42 | 34 µM | 22 | 2.2 µM
CO[C@H]1CC[C@H](NC(=O)c2n[nH]cc2NC(=O)c2ccc(F)cc2F)CC1 | 3.8 µM | < 0.005 µM | 0.053 µM |  | 11 µM | 4.2 | 0.22 µM
CCc1ccccc1C(=O)Nc1c[nH]nc1C(=O)N[C@H]1CC[C@H](OC)CC1 | 2.8 µM | 0.02 µM | 0.053 µM | 0.38 | 3.4 µM | 1.3 | 0.07 µM
COc1cccc(OC)c1C(=O)Nc1c[nH]nc1C(=O)NC1CCN(C(=O)OC(C)(C)C)CC1 | 12 µM | 0.14 µM | 0.006 µM | 23 | > 50 µM | 780 | 4.7 µM
COc1cccc(OC)c1C(=O)Nc1c[nH]nc1C(=O)NCCCN(C)C | > 50 µM | 0.47 µM | 0.33 µM | 1.4 | > 50 µM | > 30 | > 10 µM
COc1cccc(OC)c1C(=O)Nc1c[nH]nc1C(=O)NCc1ccccn1 | 20 µM | 0.32 µM | 0.015 µM | 21 | > 50 µM | > 670 | > 10 µM
COc1cccc(OC)c1C(=O)Nc1c[nH]nc1C(=O)NC1CCCCC1 | 4.1 µM | 0.05 µM | 0.001 µM | 50 | 35 µM | 1200 | 1.2 µM
COc1cccc(OC)c1C(=O)Nc1c[nH]nc1C(=O)O | > 50 µM | > 10 µM | > 50 µM |  | > 50 µM |  | > 10 µM
COc1cccc(OC)c1C(=O)Nc1c[nH]nc1C(=O)NCC1CCCCC1 | 7.7 µM |  | 0.001 µM |  | > 50 µM |  | 
COc1ccccc1CC(=O)Nc1c[nH]nc1C(=O)N[C@H]1CC[C@H](OC)CC1 | 22 µM | 0.21 µM | 0.5 µM | 0.42 | 40 µM | 1.7 | 0.85 µM

Compound | EC50 [1] | IC50 [2] | IC50 [3] | Ratio IC50 [4] | EC50 (MRC5) | Ratio IC50 [5] | IC50 (CDK2/Cyclin A2)
COc1cccc(OC)c1C(=O)Nc1c[nH]nc1C(=O)Nc1ccncc1 | 8.2 µM | 0.12 µM | 0.004 µM | 30 | > 50 µM | 330 | 1.3 µM
COc1cccc(OC)c1C(=O)Nc1c[nH]nc1C(=O)NC1CC1 | 19 µM | 0.22 µM | 0.012 µM | 18 | > 50 µM |  | > 10 µM
COc1cccc(OC)c1C(=O)Nc1c[nH]nc1C(=O)NCc1ncccc1C | > 50 µM | 0.87 µM | 0.14 µM | 6.2 | > 50 µM | > 71 | > 10 µM
CO[C@H]1CC[C@H](NC(=O)c2n[nH]cc2NC(=O)c2ccc(N3CCCC3)cc2)CC1 | 2.7 µM | < 0.005 µM | 0.019 µM |  | > 50 µM | 6.8 | 0.13 µM
COc1ccccc1C(=O)Nc1c[nH]nc1C(=O)N[C@H]1CC[C@H](OC)CC1 | 0.9 µM | < 0.013 µM | 0.004 µM |  | 1.5 µM | 25 | 0.1 µM
COc1cccc(OC)c1C(=O)Nc1c[nH]nc1C(=O)Nc1ccccn1 | > 50 µM | 0.94 µM | 0.32 µM | 2.9 | > 50 µM | > 31 | > 10 µM
COc1cc(OC)c(C(=O)Nc2c[nH]nc2C(=O)N[C@H]2CC[C@H](OC)CC2)c(OC)c1 | 5.9 µM | 0.09 µM | 0.003 µM | 30 | > 50 µM | 1000 | 3.1 µM
CO[C@H]1CC[C@H](NC(=O)c2n[nH]cc2NC(=O)c2ccc(N3CCN(C)CC3)cc2)CC1 | 2 µM | < 0.005 µM | 0.07 µM |  | 20 µM | 14 | 1 µM
COc1cccc(OC)c1C(=O)Nc1c[nH]nc1C(=O)NC1CCCCCC1 | 4.5 µM | 0.02 µM | 0.001 µM | 20 | 42 µM | 2000 | 2 µM
CO[C@H]1CC[C@H](NC(=O)c2n[nH]cc2NC(=O)c2ncoc2-c2ccccc2)CC1 | > 50 µM | 0.005 µM | 0.92 µM | 0.0058 | 28 µM | 24 | 22 µM
CO[C@H]1CC[C@H](NC(=O)c2n[nH]cc2NC(=O)c2cc3ccccc3o2)CC1 | 1.2 µM | < 0.005 µM | 0.013 µM |  | 0.8 µM |  | 
CO[C@H]1CC[C@H](NC(=O)c2n[nH]cc2NC(=O)c2cc(Cl)cc(Cl)c2)CC1 | 9.6 µM | < 0.005 µM | 0.057 µM |  | 13 µM | 11 | 0.63 µM
CO[C@H]1CC[C@H](NC(=O)c2n[nH]cc2NC(=O)c2cc(F)cc(F)c2)CC1 | 2.6 µM | < 0.005 µM | 0.024 µM |  | 0.6 µM | 3.5 | 0.083 µM
CO[C@H]1CC[C@H](NC(=O)c2n[nH]cc2NC(=O)c2cc3ccccn3n2)CC1 | 1.9 µM | < 0.005 µM | 0.063 µM |  | 1 µM | 0.67 | 0.042 µM
COc1cccc(OC)c1C(=O)Nc1c[nH]nc1C(=O)NC1CC2CCC1C2 (stereo unspecified) | 16 µM |  | 0.018 µM |  | > 50 µM | > 560 | > 10 µM
CO[C@H]1CC[C@H](NC(=O)c2n[nH]cc2NC(=O)c2ccc(OC(F)F)cc2)CC1 | 1.1 µM | < 0.005 µM | 0.016 µM |  | 2.5 µM | 17 | 0.27 µM
COc1cccc(OC)c1C(=O)Nc1c[nH]nc1C(=O)NCCCOC(C)C | 6.6 µM |  | 0.001 µM |  | > 50 µM | > 10000 | > 10 µM
COc1cccc(OC)c1C(=O)Nc1c[nH]nc1C(=O)NC1CCC(C)CC1 (mixture of isomers) | 6.7 µM |  | 0.001 µM |  | 45 µM | 4800 | > 4.8 µM
CCCCCNC(=O)c1n[nH]cc1NC(=O)c1c(OC)cccc1OC | 7.3 µM | 0.1 µM | 0.001 µM |  | > 50 µM | 4800 | 4.8 µM
